Experimental data reported in ChEMBL document CHEMBL1139076, “Structural simplification of bioactive natural products with multicomponent synthesis: dihydropyridopyrazole analogues of podophyllotoxin” (2007).

Assays:
[1] = system: HeLa; test: Cytotoxicity against human HeLa cells assessed as viability at 5 uM after 48 hrs by MTT method relative to control; type: functional; settings: read-out: Activity
Method in brief: (§1)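 Cells treated 48 h with compound at final 5 µM. Viability was read as mitochondrial dehydrogenase activity by MTT and expressed as % of the 100% DMSO control. Values are mean ± s.d. from two experiments.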

[2] = Cytotoxicity against human MCF7AZ cells assessed as viability at 5 uM after 48 hrs by MTT method relative to control; type: functional; settings: MCF7/AZ, read-out: Activity; method in brief: as §1
[3] = system: Jurkat; test: Cytotoxicity against human Jurkat cells assessed as viability at 5 uM after 48 hrs by MTT method relative to control; type: functional; settings: read-out: Activity; method in brief: as §1
[4] = system: Jurkat; test: Induction of apoptosis in human Jurkat cells at 5 uM by flow cytometric annexin-V/propidium iodide assay; type: functional, cell-based; settings: TDE = time-dependent effect
Method in brief: (§2)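 Jurkat cells were treated for 12, 24, 36 or 48 h against a DMSO control. Apoptosis was scored by flow cytometry after annexin-V/propidium iodide staining.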

[5] = system: Jurkat; test: Induction of apoptosis in human Jurkat cells at 5 uM after 48 hrs by flow cytometric annexin-V/propidium iodide assay; type: functional; method in brief: as §2
[6] = Cytotoxicity against human MCF7AZ cells assessed as viability at 50 uM after 48 hrs by MTT method relative to control; type: functional; settings: MCF7/AZ, read-out: Activity
Method in brief: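 MCF7-AZ cells were exposed 48 h to compound at final 50 µM. Viability was read as mitochondrial dehydrogenase activity by MTT, relative to DMSO control.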

[7] = system: Jurkat; test: Induction of apoptosis in human Jurkat cells at 50 uM by flow cytometric annexin-V/propidium iodide assay; type: functional, cell-based; settings: TDE = time-dependent effect
Method in brief: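 Human T-cell leukemia Jurkat cells were exposed to compound alongside a DMSO control and harvested after 12, 24, 36 and 48 hours. Apoptosis was read by flow cytometry after annexin-V and propidium iodide staining.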

[8] = system: Jurkat; test: Induction of apoptosis in human Jurkat cells at 50 uM after 48 hrs by flow cytometric annexin-V/propidium iodide assay; type: functional; method in brief: as §2

| SMILES | viability at 5 µM [1] | viability at 5 µM [2] | viability at 5 µM [3] | Activity [4] | Activity [5] | viability at 50 µM [6] | Activity [7] | Activity [8] |
| --- | --- | --- | --- | --- | --- | --- | --- | --- |
| Cc1n[nH]c2c1C(c1ccccc1[N+](=O)[O-])C1=C(COC1=O)N2 (stereo not given) | 71% | 99% | 64% | – | – | – | – | – |
| Cc1n[nH]c2c1C(c1cnn(-c3ccccc3)c1Cl)C1=C(COC1=O)N2 (stereo not given) | 58% | 100% | 94% | – | – | – | – | – |
| Cc1n[nH]c2c1C(c1ccccc1Br)C1=C(COC1=O)N2 (stereo not given) | 57% | 100% | 90% | – | – | – | – | – |
| COc1cc([C@H]2C3=C(COC3=O)Nc3cc4c(cc32)OCO4)cc(OC)c1OC | 54% | 52% | 54% | – | – | – | – | – |
| COc1ccc(C2C3=C(COC3=O)Nc3[nH]nc(C)c32)cc1OC (stereo not given) | 73% | 95% | 88% | – | – | – | – | – |
| CSc1ccc(C2C3=C(COC3=O)Nc3[nH]nc(C)c32)cc1 (stereo not given) | 45% | 95% | 87% | – | – | – | – | – |
| Cc1n[nH]c2c1C(c1ccccc1)C1=C(COC1=O)N2 (stereo not given) | 74% | 84% | 87% | – | – | – | – | – |
| COc1cc(C2C3=C(COC3=O)Nc3[nH]nc(C)c32)cc(OC)c1OC (stereo not given) | 50% | 58% | 47% | tde | 70% | – | – | – |
| COc1ccc(C2C3=C(COC3=O)Nc3[nH]nc(C)c32)cc1 (stereo not given) | 73% | 82% | 94% | – | – | – | – | – |
| Cc1n[nH]c2c1C(c1ccc(N(C)C)c(Br)c1)C1=C(COC1=O)N2 (stereo not given) | 55% | 59% | 34% | – | – | – | – | – |
| Cc1n[nH]c2c1C(c1c(C)nc3sccn13)C1=C(COC1=O)N2 (stereo not given) | 84% | 100% | 85% | – | – | – | – | – |
| Cc1n[nH]c2c1C(c1cc(Br)c(O)c(Br)c1)C1=C(COC1=O)N2 (stereo not given) | 58% | 60% | 58% | – | – | – | – | – |
| Cc1n[nH]c2c1C(c1cccs1)C1=C(COC1=O)N2 (stereo not given) | 82% | 98% | 74% | – | – | – | – | – |
| Cc1n[nH]c2c1C(c1ccc(C3C4=C(COC4=O)Nc4[nH]nc(C)c43)cc1)C1=C(COC1=O)N2 (stereo not given) | 56% | 99% | 96% | – | – | – | – | – |
| CCOc1c(Br)cc(C2C3=C(COC3=O)Nc3[nH]nc(C)c32)cc1OC (stereo not given) | 52% | 49% | 28% | – | – | – | – | – |
| COc1cc([C@@H]2c3cc4c(cc3[C@H](O)[C@H]3COC(=O)[C@H]23)OCO4)cc(OC)c1OC [PODOFILOX] | 19% | 55% | 18% | tde | 70% | – | – | – |

| SMILES | viability at 5 µM [1] | viability at 5 µM [2] | viability at 5 µM [3] | Activity [4] | Activity [5] | viability at 50 µM [6] | Activity [7] | Activity [8] |
| --- | --- | --- | --- | --- | --- | --- | --- | --- |
| COc1cc(C2C3=C(COC3=O)Nc3[nH]nc(C)c32)cc([N+](=O)[O-])c1O (stereo not given) | 78% | 89% | 90% | – | – | – | – | – |
| Cc1n[nH]c2c1C(C)C1=C(COC1=O)N2 (stereo not given) | 70% | 97% | 78% | – | – | – | – | – |
| COc1cc([C@@H]2c3cc4c(cc3[C@@H](O[C@@H]3O[C@@H]5CO[C@@H](C)O[C@H]5[C@H](O)[C@H]3O)[C@H]3COC(=O)[C@H]23)OCO4)cc(OC)c1O [ETOPOSIDE] | 91% | 76% | 75% | – | – | 57% | tde | 70% |
| Cc1n[nH]c2c1C(c1cccc(Br)c1)C1=C(COC1=O)N2 (stereo not given) | 51% | 63% | 68% | tde | 70% | – | – | – |
| Cc1n[nH]c2c1C(c1ccc(Cl)c(Cl)c1)C1=C(COC1=O)N2 (stereo not given) | 88% | 56% | 71% | – | – | – | – | – |
| COc1cc(C2C3=C(COC3=O)Nc3[nH]nc(C)c32)cc(Br)c1OC(C)=O (stereo not given) | 47% | 46% | 36% | – | – | – | – | – |
| Cc1n[nH]c2c1C(c1cccc(Cl)c1)C1=C(COC1=O)N2 (stereo not given) | 43% | 54% | 76% | – | – | – | – | – |
| Cc1n[nH]c2c1C(c1ccncc1)C1=C(COC1=O)N2 (stereo not given) | 94% | 100% | 92% | – | – | – | – | – |
| Cc1n[nH]c2c1C(c1cccnc1)C1=C(COC1=O)N2 (stereo not given) | 69% | 96% | 88% | – | – | – | – | – |
| Cc1nc2ccccc2nc1C1C2=C(COC2=O)Nc2[nH]nc(C)c21 (stereo not given) | 72% | 100% | 97% | – | – | – | – | – |
| Cc1n[nH]c2c1C(c1ccsc1)C1=C(COC1=O)N2 (stereo not given) | 98% | 100% | 82% | – | – | – | – | – |
| C=C(C)[C@@H]1CC=C(C2C3=C(COC3=O)Nc3[nH]nc(C)c32)CC1 (stereo not given in full) | 95% | 91% | 89% | – | – | – | – | – |
| Cc1n[nH]c2c1C(c1ccc(Br)cc1)C1=C(COC1=O)N2 (stereo not given) | 62% | 92% | 90% | – | – | – | – | – |
| COc1cc2c(cc1OC)[C@@H](c1cc(OC)c(OC)c(OC)c1)C1=C(COC1=O)N2 | 53% | 58% | 35% | – | – | – | – | – |
| Cc1n[nH]c2c1C(c1cccc(F)c1)C1=C(COC1=O)N2 (stereo not given) | 99% | 76% | 84% | – | – | – | – | – |
| Cc1n[nH]c2c1C(c1ccc(OC(F)(F)F)cc1)C1=C(COC1=O)N2 (stereo not given) | 97% | 84% | 97% | – | – | – | – | – |
